These results are taken from ChEMBL document CHEMBL1137341, “Small-molecule inhibitors of histone acetyltransferase activity: identification and biological properties” (2006).

The source made the active and inactive calls. The calls are words filed in the database; no cut-off is given here.

Experiment [1] has as its target Histone acetyltransferase GCN5 (Saccharomyces cerevisiae S288c) (UniProt Q03330). As to the kind of experiment: Inhibition of Saccharomyces cerevisiae GCN5 at 0.6 mM. The procedure, abridged:
(§1)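 Yeast strains (wild-type MK839, F221A and E173H GCN5 catalytic mutants, spt20∆) grown at 28 °C with 0.6 mM compound; ten-fold serial dilutions of liquid culture spotted on solid medium. Growth estimated by optical density as arbitrary units.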

In experiment [2] the test system is U-937. The experiment is described as follows: Inhibition of HAT in human U937 cells at 500 uM. Details: scale not given: the % may be the effect or the level left. The experiment is classed as functional. Put shortly: (§2)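 Indirect ELISA for acetylated histone H3 using 10 µg U937 nuclear extract per well as HAT source; 90 min incubation with compound (25, 50 or 500 µM) or DMSO control. Acetylated H3 peptide standard curve; expressed as % inhibition relative to untreated extract (100%).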

Experiment [3] relates to U-937. As to the kind of experiment: Inhibition of alpha-tubulin acetylation in human U937 cells at 2.5 mM. The experiment is classed as functional, cell-based. The procedure, abridged: (§3)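 U937 cells pretreated 2 h with 5 µM SAHA, washed, then incubated 4 h with vehicle or compound at 2.5 mM. Western blot for acetylated histone H3 and acetylated α-tubulin (50 µg protein on 10% gels, normalized to total ERKs).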

Experiment [4] deals with Saccharomyces cerevisiae. The experiment is described as follows: Inhibition of Saccharomyces cerevisiae H3 histone acetylation at 1.5 mM. The experiment is classed as functional, organism-based. The procedure, abridged: (§4)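 Wild-type S. cerevisiae grown 16 h in YPD at 28 °C with 0.6, 1 or 1.5 mM compound; gcn5∆ strain run in parallel. Alkaline protein extraction, 15% SDS-PAGE, Western blot with anti-acetyl-H3 and anti-H3 antibodies, ECL detection.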

Experiment [5] concerns the target Histone acetyltransferase GCN5 (Saccharomyces cerevisiae S288c) (UniProt Q03330). The experiment is described as follows: Inhibition of GCN5-dependent HIS3-LacZ reporter gene transcription measured as level of beta-galactosidase activity in Saccharomyces cerevisiae. The class given is functional. Put shortly:
(§5)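 Yeast reporter strains: HIS3-LacZ (yPO14) grown 16 h in SD at 28 °C and then 4 h with 25 mM 3-aminotriazole; GAL10-CYC1-LacZ (yPO1569) grown 16 h in SD, washed, then 4 h in galactose SG medium. Compounds at 0.6 mM. β-Gal activity read in glass-bead extracts normalized to Bradford protein; 1 unit = 1 µmol o-nitrophenol/min.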

Experiment [6] relates to Saccharomyces cerevisiae. As to the kind of experiment: Inhibition of Saccharomyces cerevisiae growth at 0.6 mM. The experiment is classed as functional, organism-based. The procedure, abridged: as §1
The test system of experiment [7] is Saccharomyces cerevisiae. The experiment is described as follows: Inhibition of GCN5-independent GAL10-CYC1-LacZ reporter gene transcription measured as level of beta-galactosidase activity in Saccharomyces cerevisiae under galactose induction.
Experiment [8] relates to U-937. The experiment is described as follows: Effect on granulocytic differentiation in human U937 cells measured as CD11c expression level at 1 mM after 30 hrs. The class given is functional. Put shortly: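 U937 cells (RPMI, 10% FBS, 200 000 cells/mL) exposed 30 h to 1 mM. Stained with PE-conjugated CD11c, 30 min at 4 °C in the dark; PE mouse IgG1 as staining control; propidium iodide 0.25 µg/mL added and PI-positive cells excluded. Reported as percent CD11c-positive cells by FACS.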

Experiment [9] concerns the target Histone acetyltransferase GCN5 (Saccharomyces cerevisiae S288c) (UniProt Q03330). As to the kind of experiment: Inhibition of GCN5-dependent HIS3-LacZ reporter gene transcription measured as level of beta-galactosidase activity in Saccharomyces cerevisiae in presence of 3-aminotriazole. The experiment is classed as functional. For orientation: In a reporter assay the amount or activity of a reporter protein is the signal.

The subject of experiment [10] is U-937. The experiment is described as follows: Inhibition of HAT in human U937 cells at 50 uM. The class given is functional. On the set-up: scale not given: the % may be the effect or the level left. Put shortly:
as §2

For experiment [11], the system named is Saccharomyces cerevisiae. The experiment is described as follows: Inhibition of growth of wild type Saccharomyces cerevisiae MK839 mutant at 0.6 mM. The experiment is classed as functional, organism-based. Put shortly:
as §1

Experiment [12] concerns Saccharomyces cerevisiae. As to the kind of experiment: Inhibition of GCN5-independent GAL10-CYC1-LacZ reporter gene transcription measured as level of beta-galactosidase activity in Saccharomyces cerevisiae. The experiment is classed as functional, organism-based. Put shortly:
as §5

Experiment [13] deals with Saccharomyces cerevisiae. As to the kind of experiment: Inhibition of growth of Saccharomyces cerevisiae spt20delta mutant at 0.6 mM. The class given is functional, organism-based. The procedure, abridged:
as §1

Experiment [14] has as its system Saccharomyces cerevisiae. As to the kind of experiment: Inhibition of growth of Saccharomyces cerevisiae F221A mutant at 0.6 mM. The class given is functional, organism-based. The procedure, abridged:
as §1

Experiment [15] concerns Saccharomyces cerevisiae. As to the kind of experiment: Inhibition of growth of Saccharomyces cerevisiae E173H mutant at 0.6 mM. The experiment is classed as functional, organism-based. The procedure, abridged:
as §1

The subject of experiment [16] is U-937. As to the kind of experiment: Inhibition of HAT in human U937 cells at 25 uM. The experiment is classed as functional. On the set-up: scale not given: the % may be the effect or the level left. The procedure, abridged: as §2
The subject of experiment [17] is U-937. The experiment is described as follows: Inhibition of alpha-tubulin acetylation in human U937 cells at 100 uM. The class given is functional, cell-based. Put shortly: (§6)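 SAHA 5 µM pretreatment of U937 cells for 2 h, then wash and 4 h with vehicle or 100 µM compound. Acetyl-H3 and acetyl-α-tubulin detected by Western blot (50 µg total protein for tubulin, total ERKs as loading control).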

Experiment [18] relates to U-937. As to the kind of experiment: Inhibition of H3 histone acetylation in human U937 cells at 100 uM. The experiment is classed as functional, cell-based. The procedure, abridged:
as §6

Experiment [19] concerns U-937. The experiment is described as follows: Inhibition of H3 histone acetylation in human U937 cells at 2.5 mM. The experiment is classed as functional, cell-based. The procedure, abridged:
as §3

In experiment [20] the test system is Saccharomyces cerevisiae. As to the kind of experiment: Inhibition of Saccharomyces cerevisiae H3 histone acetylation at 0.6 mM. The experiment is classed as functional, organism-based. The procedure, abridged: as §4
In experiment [21] the test system is U-937. The experiment is described as follows: Induction of apoptosis in human U937 cells at 1 mM after 24 hrs. The class given is functional. The procedure, abridged:
(§7)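 U937 cells in RPMI with 10% FBS and antibiotics, held at 200 000 cells/mL, treated 24 h at 1 mM (DMSO stock). Cell cycle: 2.5 × 10^5 cells in hypotonic buffer with propidium iodide and RNase A, 30 min dark, flow cytometry; three experiments. Apoptosis: Annexin V/propidium iodide double staining by FACS.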

The test system of experiment [22] is Saccharomyces cerevisiae. As to the kind of experiment: Inhibition of Saccharomyces cerevisiae H3 histone acetylation at 1 mM. The experiment is classed as functional, organism-based. The procedure, abridged:
as §4

Experiment [23] has as its system U-937. As to the kind of experiment: Cell cycle arrest at G1 phase in human U937 cells at 1 mM after 24 hrs. The experiment is classed as functional, cell-based. The procedure, abridged: as §7

Chain of Histone acetyltransferase GCN5 (Saccharomyces cerevisiae S288c) (Q03330 whole entry): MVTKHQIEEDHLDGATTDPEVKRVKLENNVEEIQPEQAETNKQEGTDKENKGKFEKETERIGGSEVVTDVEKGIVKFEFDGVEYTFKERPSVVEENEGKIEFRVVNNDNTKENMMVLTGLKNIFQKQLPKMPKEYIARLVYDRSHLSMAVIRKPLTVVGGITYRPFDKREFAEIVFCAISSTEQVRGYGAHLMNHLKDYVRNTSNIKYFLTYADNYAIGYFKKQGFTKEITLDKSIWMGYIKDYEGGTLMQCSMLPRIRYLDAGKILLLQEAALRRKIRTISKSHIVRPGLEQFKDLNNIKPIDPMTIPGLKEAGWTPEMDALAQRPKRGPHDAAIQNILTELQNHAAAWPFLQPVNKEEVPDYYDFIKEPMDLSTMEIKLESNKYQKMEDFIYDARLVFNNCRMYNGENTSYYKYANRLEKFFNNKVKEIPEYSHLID

For `CCOC(=O)c1cnc2ccccc2c1`, the result (in experiment [1]; with U-937 [3]; in the experiment on Saccharomyces cerevisiae [4]; in experiment [5]; with Saccharomyces cerevisiae [6]; with Saccharomyces cerevisiae [7]) was Active. Further, the outcome in [9] was Active. The values for the Activity in the experiment with U-937 [2] and in the experiment on U-937 [8] were 25% and 14%, respectively.
With `NC(=O)c1cnc2ccccc2c1`, the outcome in experiment [1] was inactive.
For the compound `COc1cc(/C=C/C(=O)CC(=O)/C=C/c2ccc(O)c(OC)c2)ccc1O` [CURCUMIN], the Activity with U-937 [10] is on record as 17.5%.
In the experiment on U-937 [10], `C=C1C(=O)O[C@H](CCC)[C@H]1C(=O)O` registered an Activity of 44%.
Regarding `CCOC(=O)c1cccnc1C`, the result (in experiment [1]; in the experiment on Saccharomyces cerevisiae [11]; with Saccharomyces cerevisiae [12]; in the experiment with Saccharomyces cerevisiae [13]; with Saccharomyces cerevisiae [14]; in experiment [5]) was inactive. Further, the result (with Saccharomyces cerevisiae [7]; in [9]; with Saccharomyces cerevisiae [15]) was inactive.
In the case of `CCOC(=O)c1ccc2ccccc2c1`, the result in experiment [1] was inactive.
Still for that read-out and setting: the value for `O=C(O)c1cnc2ccccc2c1` was “inactive”.
Consider `C=CC/C=C\C/C=C\CCCCCCCc1cccc(O)c1C(=O)O` [ANACARDIC ACID], for which the Activity in the experiment with U-937 [10] was 15%.
Turning to `CCCCCc1nc2ccccc2c(O)c1C(=O)O`, the values for the Activity with U-937 [16] and with U-937 [10] were 24% and 30%, respectively. In addition, the result in the experiment with U-937 [17] and in the experiment on U-937 [18] was Active.
Consider `CCOC(=O)c1cc2ccccc2nc1C`, for which the result (with U-937 [19]; with U-937 [3]; with Saccharomyces cerevisiae [20]; in experiment [5]; with Saccharomyces cerevisiae [6]; in the experiment with Saccharomyces cerevisiae [22]) was Active. Further, the result (in [9]; in the experiment with U-937 [23]) was Active. The values for the Activity in the experiment on U-937 [2], with U-937 [21] and in the experiment with U-937 [8] were 32%, 27% and 8.8%, respectively. In addition, the result in the experiment with Saccharomyces cerevisiae [12] and with Saccharomyces cerevisiae [7] was inactive.
In the case of `CCOC(=O)c1c(C)nc2ccccc2c1O`, in experiment [1], the outcome was inactive.
The same measure, in the same setting: the value for `Cc1ccc2ccccc2n1` was “inactive”.
